Data taken from ChEMBL document CHEMBL5230161, “Exploring structural effects in a new class of NRF2 inhibitors” (RSC Med Chem, 2023).
Converted amounts (≈) assume the structure as drawn. The source made the active and inactive calls. No cut-off for these calls is given here.

How the values were obtained:
MCF7 [1] = test: Inhibition of NRF2/ARE (unknown origin) transfected in human MCF7 cells assessed as cellular activity preincubated with compound for 1 hrs followed by tBHQ addition and measured after 24 hrs by steady-glo luciferase assay relative to control; assay type: cell-based; parameters: concentration or dose not given beside the values; conditions: time 25.0 hrs, dose or concentration not given here
A549 [2] = test: Antiproliferative activity against human A549 cells assessed as inhibition of cell growth incubated for 72 hrs by MTT assay; assay type: functional; parameters: scale not given: the % may be the effect or the level left
How it was run: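 A549 human lung cancer cells exposed to a single 5 μmol L⁻¹ dose for 72 h; viability read by MTT assay.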

MCF7 [3] = test: Inhibition of NRF2/ARE (unknown origin) transfected in human MCF7 cells assessed as cellular activity measured before deprotection of compound preincubated with compound for 1 hrs followed by tBHQ addition and measured after 24 hrs by steady-glo luciferase assay relative to control; assay type: cell-based; conditions: time 25.0 hrs, dose or concentration not given here
[4] = target: T1, Nuclear factor erythroid 2-related factor 2 (Homo sapiens) (UniProt Q16236); test: Activation of Nrf2 (unknown origin) assessed as cellular activity; parameters: concentration or dose not given beside the values; conditions: filed as activator
T1 sequence (whole entry): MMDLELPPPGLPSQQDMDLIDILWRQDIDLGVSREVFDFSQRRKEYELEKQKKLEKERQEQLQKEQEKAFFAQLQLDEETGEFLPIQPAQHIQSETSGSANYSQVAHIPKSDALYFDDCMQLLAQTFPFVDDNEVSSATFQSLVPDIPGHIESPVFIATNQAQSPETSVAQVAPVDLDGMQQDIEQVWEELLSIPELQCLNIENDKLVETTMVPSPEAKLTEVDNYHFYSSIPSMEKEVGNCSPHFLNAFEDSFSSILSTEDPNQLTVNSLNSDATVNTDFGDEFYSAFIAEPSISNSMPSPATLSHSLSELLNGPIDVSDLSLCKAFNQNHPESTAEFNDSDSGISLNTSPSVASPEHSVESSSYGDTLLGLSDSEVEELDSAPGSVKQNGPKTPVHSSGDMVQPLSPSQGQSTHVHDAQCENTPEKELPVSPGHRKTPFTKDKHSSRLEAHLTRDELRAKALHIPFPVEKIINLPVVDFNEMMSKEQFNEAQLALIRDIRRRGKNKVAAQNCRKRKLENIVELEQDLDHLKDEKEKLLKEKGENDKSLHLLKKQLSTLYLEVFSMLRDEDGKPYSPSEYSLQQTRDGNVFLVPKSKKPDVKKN

[5] = target: T1, Nuclear factor erythroid 2-related factor 2 (Homo sapiens); test: Activation of Nrf2 (unknown origin) assessed as cellular activity measured before deprotection of compound; conditions: filed as activator
[6] = Solubility of the compound in pH 7.4 PBS buffer; assay type: physicochemical
A549 [7] = test: Induction of cell cycle arrest in human A549 cells assessed as accumulation of cells at G2/M phase at 10 uM incubated for 24 hrs by PI staining based flow cytometric analysis; assay type: functional
How it was run: (§1)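 A549 or H460 cells synchronized in low-serum medium 12 h, then inhibitor 24 h; propidium iodide staining, flow cytometry, univariate cell-cycle model (Watson pragmatic, G0/1 and G2/M peak constraints); % of total cells as mean ± SE, n = 2-3 independent experiments.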

NCI-H460 [8] = test: Induction of cell cycle arrest in human NCI-H460 cells assessed as accumulation of cells at G2/M phase at 10 uM incubated for 24 hrs by PI staining based flow cytometric analysis; assay type: functional; how it was run: as §1
A549 [9] = test: Inhibition of cell migration in human A549 cells at 10 uM incubated for 24 hrs by DAPI staining based transwell migration assay relative to control; assay type: functional
How it was run: (§2)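 Transwell migration of A549 cells seeded in serum-free medium with DMSO vehicle or compound (1, 5, 10 μmol L⁻¹) in top chamber; bottom medium with compound and 5% FBS chemoattractant; 24 h, filters fixed, unmigrated cells removed, DAPI stain, 9 fields imaged per insert; two inserts per condition, n = 2-3; one- or two-way ANOVA vs vehicle.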

[10] = target: T1, Nuclear factor erythroid 2-related factor 2 (Homo sapiens); test: Inhibition of NRF2 signalling pathway in human A549 cells assessed as decrease in NQO1 mRNA level at 5 to 10 uM incubated for 24 hrs by RT-PCR analysis; assay type: cell-based; conditions: dose 5-10 µM
How it was run: (§3)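 A549 cells incubated with compound 24 h; NQO1, GCLC, AKR1C2, GCLM mRNA by RT-PCR, normalized to GAPDH and DMSO vehicle; representative of 3 independent experiments.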

[11] = target: T1, Nuclear factor erythroid 2-related factor 2 (Homo sapiens); test: Inhibition of NRF2 signalling pathway in human A549 cells assessed as decrease in GCLC mRNA level at 5 to 10 uM incubated for 24 hrs by RT-PCR analysis; assay type: cell-based; conditions: dose 5-10 µM; how it was run: as §3
[12] = target: T1, Nuclear factor erythroid 2-related factor 2 (Homo sapiens); test: Inhibition of NRF2 signalling pathway in human A549 cells assessed as decrease in AKR1C2 mRNA level at 5 to 10 uM incubated for 24 hrs by RT-PCR analysis; assay type: cell-based; conditions: dose 5-10 µM; how it was run: as §3
[13] = target: T1, Nuclear factor erythroid 2-related factor 2 (Homo sapiens); test: Inhibition of NRF2 signalling pathway in human A549 cells assessed as decrease in GCLM mRNA level at 5 to 10 uM incubated for 24 hrs by RT-PCR analysis; assay type: cell-based; conditions: dose 5-10 µM; how it was run: as §3
A549 [14] = test: Antiproliferative activity against human A549 cells assessed as reduction in cell viability incubated for 72 hrs by MTT assay; assay type: functional, cell-based; conditions: A549, 72 h
NCI-H358 = test: Antiproliferative activity against human NCI-H358 cells assessed as reduction in cell viability incubated for 72 hrs by MTT assay; assay type: functional, cell-based; conditions: NCI-H358, 72 h
A549 [15] = test: Induction of cell cycle arrest in human A549 cells assessed as accumulation of cells at G2/M phase at 3 uM incubated for 24 hrs by PI staining based flow cytometric analysis; assay type: functional; how it was run: as §1
NCI-H460 [16] = test: Induction of cell cycle arrest in human NCI-H460 cells assessed as accumulation of cells at G2/M phase at 3 uM incubated for 24 hrs by PI staining based flow cytometric analysis; assay type: functional; how it was run: as §1
A549 [17] = test: Inhibition of cell migration in human A549 cells at 1 uM incubated for 24 hrs by DAPI staining based transwell migration assay; assay type: functional; how it was run: as §2
A549 [18] = test: Inhibition of cell migration in human A549 cells at 5 uM incubated for 24 hrs by DAPI staining based transwell migration assay relative to control; assay type: functional; how it was run: as §2

SMILES	inhibition (MCF7 [1]) [%]	Activity [4] [%]	further results
Cc1nc(Nc2cccc(I)c2)c(C#N)cc1-c1ccccc1	51.8		Activity (A549 [2]): 26.6%
Cc1cc(Nc2nc(C)c(-c3ccccc3)cc2C#N)cc(C)c1Br	25.7		
Cc1nc(Nc2cccc(C(C)O)c2)c(C#N)cc1-c1ccccc1 (stereo not drawn)	5.2		inhibition (MCF7 [3]): 26%
N#Cc1cc(-c2ccccc2)cnc1Nc1cnccn1	28.3		
N#Cc1c(-c2ccccc2)ccnc1Nc1cc(Br)ccn1	7.5		
N#Cc1cc(-c2ccccc2)cnc1Nc1ccc(Cl)nn1		-131	
Cc1cc(C)nc(Nc2ncc(-c3ccccc3)cc2C#N)n1	11.2		
COc1ccnc(Nc2ncc(-c3ccccc3)cc2C#N)c1	39.7		
N#Cc1c(-c2ccccc2)ccnc1Nc1cc(CO)ccn1		-31.8	Activity [5]: -4.65%
Cc1cc(Nc2ncc(-c3ccccc3)cc2C#N)nc(C)n1		-33.9	
Cc1cc(C)cc(Nc2nccc(-c3ccccc3)c2C#N)c1	39		
CCc1ccnc(Nc2ncc(-c3ccccc3)cc2C#N)c1	42.3		
Cc1cc(C)cc(Nc2ncc(-c3cc(C)cc(C)c3)cc2C#N)c1	25.1		
Cc1ccc(-c2cnc(Nc3cc(C)cc(C)c3)c(C#N)c2)cc1		-29.6	
N#Cc1cc(-c2ccccc2)cnc1Nc1ccccn1	25.5		
Cc1ccnc(Nc2nccc(-c3ccccc3)c2C#N)c1	35.4		
Cc1nc(C)nc(Nc2ncc(-c3ccccc3)cc2C#N)n1	9.6		
CCOC(=O)c1ccnc(Nc2ncc(-c3ccccc3)cc2C#N)c1		-0.1	
Cc1cc(Nc2ncc(-c3ccccc3)cc2C#N)ccn1		-20.3	
Cc1cc(C)cc(Nc2ncc(-c3ccncc3)cc2C#N)c1		-42.8	
Cc1cc(C)cc(Nc2ncc(-c3ccccc3Cl)cc2C#N)c1	32.9		
CCCc1nc(Nc2cc(C)cc(C)c2)c(C#N)cc1-c1ccccc1		-11.8	

SMILES	inhibition (MCF7 [1]) [%]	Activity [4] [%]	further results
N#Cc1c(-c2ccccc2)ccnc1Nc1ccccn1		-78.1	
Cc1cc(C)cc(Nc2nc(C)c(-c3ccccc3)cc2C(N)=O)c1		-18.1	
CC(C)(C)[Si](C)(C)OCc1ccnc(Nc2ncc(-c3ccccc3)cc2C#N)c1	43.3		
COc1cc(Nc2ncc(-c3ccccc3)nc2C#N)cc(OC)c1		-66	
Cc1cc(C)cc(Nc2nc(C)c(-c3cccc(Cl)c3)cc2C#N)c1	49.2		
Cc1cc(C)cc(Nc2nc3ccccc3cc2C#N)c1	21.2		
Cc1cc(C)cc(Nc2nc(C)ccc2C#N)c1	6.1		
N#Cc1cc(-c2ccccc2)cnc1Nc1cc(C2CC2)ccn1		-23.6	
Cc1cc(C)cc(Nc2nc(-c3ccccc3)ccc2C#N)c1	3.7		
Cc1cc(N)cc(Nc2nc3ccccc3cc2C#N)c1		-9.5	
COc1ccc(-c2cnc(Nc3cc(C)cc(C)c3)c(C#N)c2)cc1		-1.5	
Cc1cc(Nc2nc(C)c(-c3ccccc3)cc2C#N)cc(C)c1C	37.2		
Cc1cc(C)cc(Nc2ncc(-c3cc(Cl)cc(Cl)c3)cc2C#N)c1	2.9		
Cc1cccc(Nc2nc(C)c(-c3ccccc3)cc2C#N)c1	40.9		
Cc1cc(Nc2ncc(-c3ccccc3)cc2C#N)cc(C)c1C		-32.3	
Cc1nc(Nc2cccc(C(C)C)c2)c(C#N)cc1-c1ccccc1	55.2		solubility [6]: 0.9 µM (≈ 0.295 µg/mL)
Cc1cc(C)cc(Nc2nc(C)c(-c3ccccc3)cc2C#N)c1	54.6		solubility [6]: 3 µM (≈ 0.94 µg/mL); Activity (A549 [2]): 9.8%; Activity (A549 [7]): Active; Activity (NCI-H460 [8]): Active; inhibition at 10 µM (A549 [9]): 65%
Cc1cc(C)cc(N(C)c2nc(C)c(-c3ccccc3)cc2C#N)c1	21.9		
Cc1cc(C)cc(Nc2ncc(-c3cccnc3)cc2C#N)c1		-8.7	
Cc1cc(Br)cc(Nc2nc(C)c(-c3ccccc3)cc2C#N)c1	58.4		Activity (A549 [2]): 35.3%
N#Cc1cc(-c2ccccc2)cnc1Nc1cc(C(F)(F)F)ccn1	55.3		
CC(=O)N(c1cc(C)cc(C)c1)c1nc(C)c(-c2ccccc2)cc1C#N	12.5		

SMILES	inhibition (MCF7 [1]) [%]	Activity [4] [%]	further results
Cc1cc(C)cc(Nc2ncc(-c3cccc(Cl)c3)cc2C#N)c1	18.2		
Cc1ccnc(Nc2ncc(-c3ccccc3)cc2C#N)c1	46.7		solubility [6]: 209 µM (≈ 59.8 µg/mL); Activity (A549 [2]): 59.8%; inhibition [10]: Active; inhibition [11]: Active; inhibition [12]: Active; inhibition [13]: Active; IC50 (A549 [14]): 610 nM; IC50 (NCI-H358): 580 nM; Activity (A549 [15]): Active; Activity (NCI-H460 [16]): Active; inhibition at 10 µM (A549 [9]): 79%; inhibition (A549 [17]): inactive; inhibition at 5 µM (A549 [18]): 72%
Cc1cccc(Nc2ncc(-c3ccccc3)cc2C#N)n1		-13.8	
Cc1cc(C)nc(Nc2ncc(-c3ccccc3)cc2C#N)c1	20		
Cc1cc(C)cc(Cc2ncc(-c3ccccc3)cc2C#N)c1		-33.9	
Cc1cc(C)cc(Nc2ncc(-c3ccc(Cl)cc3)cc2C#N)c1		-4.9	
Cc1cc(C)cc(Nc2ncc(-c3cccc(O[Si](C)(C)C(C)(C)C)c3)cc2C#N)c1	12.6		
COc1ccnc(Nc2nccc(-c3ccccc3)c2C#N)c1		-4.5	
Cc1cc(C)cc(Nc2ncc(-c3ccccc3)cc2C#N)c1	38.4		solubility [6]: 4 µM (≈ 1.2 µg/mL)
Cc1cc(C)cc(Oc2ncc(-c3ccccc3)cc2C#N)c1		-45.4	
Cc1nc(Nc2cccc(CO)c2)c(C#N)cc1-c1ccccc1	16.7		
Cc1cc(C)cc(Nc2nc3ncccc3cc2C#N)c1		-42.7	
Cc1nc(Nc2cc(Br)cc(Br)c2)c(C#N)cc1-c1ccccc1	7.7		
Cc1cncc(Nc2ncc(-c3ccccc3)cc2C#N)c1	25.3		
Cc1cc(C)cc(Nc2ncc(-c3ccccc3)nc2C#N)c1		-7.8	
Cc1cc(C)cc(Nc2nc(C)c(C(C)C)cc2C#N)c1		-6.3	
Cc1ccc(C)c(Nc2nc(C)c(-c3ccccc3)cc2C#N)c1	51		
COc1cc(OC)cc(-c2cnc(Nc3cc(C)cc(C)c3)c(C#N)c2)c1		-23.3	
Cc1nc(Nc2cc(Cl)cc(Cl)c2)c(C#N)cc1-c1ccccc1	15.7		
Cc1cncc(Nc2ncc(-c3ccccc3)cc2C#N)n1	13.2		
